Assay results: ChEMBL document CHEMBL2429835
Values after ≈ are worked out from the molar mass of the structure shown. Active and inactive are the calls of the source. The rule behind the calls is not given here.

Legend:
[1] = test system: Mycobacterium tuberculosis; assay: Antimycobacterial activity against Mycobacterium tuberculosis H37Rv ATCC 27294 incubated for 10 days under low oxygen condition followed by normoxic environment for 28 hrs by low oxygen recovery assay; format: functional
How it was run: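 Luciferase (luxAB) reporter strain adapted to low oxygen in a fermenter. Exposed to samples for 10 days at 37 °C under hypoxia, then 28 h normoxic at 37 °C. Luminescence read; MIC is the lowest concentration cutting luminescence by ≥90% versus untreated cultures.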

[2] = Selectivity index, ratio of IC50 for african green monkey Vero cells to MIC90 for Mycobacterium tuberculosis H37Rv ATCC 27294 by microplate Alamar blue assay; format: functional
Vero = assay: Cytotoxicity against african green monkey Vero cells after 72 hrs by MTS-PMS assay; format: cell-based; details: Chlorocebus sabaeus
How it was run: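 Vero cells in EMEM with 10% FBS at 37 °C, 5% CO2, diluted to 10^6 cells/mL. Exposed to 2-fold serial dilutions for 72 h at 37 °C.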

[3] = test system: Mycobacterium tuberculosis; assay: Antimycobacterial activity against Mycobacterium tuberculosis H37Rv ATCC 27294 by microplate Alamar blue assay; format: functional
How it was run: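 Strain (H37Rv or ATCC single-drug-resistant isolates) grown to late log phase in 7H9 with 0.2% glycerol, 0.05% Tween80, 10% OADC. Cells washed into PBS, passed through 8 μm filter, frozen; CFU titred on 7H11 agar. MABA MIC is the lowest concentration giving ≥90% growth inhibition versus untreated controls.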

[4] = test system: Mycolicibacterium smegmatis; assay: Antimycobacterial activity against Mycobacterium smegmatis MC2 155 at 100 ug/ml after 3 days by microplate Alamar blue assay; format: functional, organism-based; details: str. MC2 155
How it was run: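 MABA: 37 °C for 3 days, then Tween80 (20%) and Alamar blue added, 4 h further incubation; fluorescence read-out. Tested at 100 μg/mL.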

Acinetobacter baumannii = assay: Antibacterial activity against Acinetobacter baumannii at 100 ug/ml by broth microdilution method; format: functional, organism-based
Streptococcus pneumoniae = assay: Antibacterial activity against Streptococcus pneumoniae at 100 ug/ml; format: functional, organism-based
How it was run: (§1)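 Broth microdilution per NCCLS guidelines; growth read spectrophotometrically at 570 nm, except S. pneumoniae at 490 nm, which was tested with 2% HBL supplement. Compounds tested up to 100 μg/mL.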

Mycobacterium kansasii [5] = assay: Antimycobacterial activity against Mycobacterium kansasii ATCC 12478 after 7 days by microplate Alamar blue assay; format: functional; details: ATCC 12478, 168 h
How it was run: (§2)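 MABA in 7H12 (M. abscessus, M. bovis BCG) or 7H9 (others). Pre-dye incubation: M. abscessus 37 °C 3 days; BCG 37 °C 7 days; M. chelonae 30 °C 3 days; M. marinum 30 °C 5 days; M. avium and M. kansasii 37 °C 6 days. Then 20% Tween80 plus Alamar blue added: 4 h (abscessus), 6 days (chelonae), 1 day (others). Tested at 100 μg/mL.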

Pseudomonas aeruginosa = assay: Antibacterial activity against Pseudomonas aeruginosa ATCC 27853 at 100 ug/ml by broth microdilution method; format: functional, organism-based; how it was run: as §1
Mycobacterium marinum [6] = assay: Antimycobacterial activity against Mycobacterium marinum ATCC 927 at 100 ug/ml after 6 days by microplate Alamar blue assay; format: functional, organism-based; how it was run: as §2
Mycobacteroides chelonae = assay: Antimycobacterial activity against Mycobacterium chelonae ATCC 35752 at 100 ug/ml after 9 days by microplate Alamar blue assay; format: functional, organism-based; how it was run: as §2
[7] = test system: Mycobacteroides abscessus; assay: Antimycobacterial activity against Mycobacterium abscessus ATCC 19977 at 100 ug/ml after 7 days by microplate Alamar blue assay; format: functional
Candida albicans = assay: Antifungal activity against Candida albicans ATCC 90028 at 100 ug/ml by broth microdilution method; format: functional, organism-based; how it was run: as §1
Enterococcus faecalis = assay: Antibacterial activity against Enterococcus faecalis ATCC 29212 at 100 ug/ml by broth microdilution method; format: functional, organism-based; how it was run: as §1
Mycobacterium avium = assay: Antimycobacterial activity against Mycobacterium avium ATCC 15769 at 100 ug/ml after 7 days by microplate Alamar blue assay; format: functional, organism-based; how it was run: as §2
Escherichia coli = assay: Antibacterial activity against Escherichia coli ATCC 25922 at 100 ug/ml by broth microdilution method; format: functional, organism-based; how it was run: as §1
Staphylococcus aureus = assay: Antibacterial activity against Staphylococcus aureus ATCC 29213 at 100 ug/ml by broth microdilution method; format: functional, organism-based; how it was run: as §1
Mycobacterium kansasii [8] = assay: Antimycobacterial activity against Mycobacterium kansasii ATCC 12478 at 100 ug/ml after 7 days by microplate Alamar blue assay; format: functional; how it was run: as §2
Mycobacterium marinum [9] = assay: Antimycobacterial activity against Mycobacterium marinum ATCC 927 after 6 days by microplate Alamar blue assay; format: functional; details: ATCC 927, 144 h

Row | Compound | MIC90 [1] [µg/mL] | Selectivity Index [2] | IC50 (Vero) [µg/mL] | MIC90 [3] [µg/mL] | Activity [4] | Activity (Acinetobacter baumannii) | Activity (Streptococcus pneumoniae) | MIC90 (Mycobacterium kansasii [5]) [µg/mL] | Activity (Pseudomonas aeruginosa) | Activity (Mycobacterium marinum [6]) | Activity (Mycobacteroides chelonae) | Activity [7] | Activity (Candida albicans) | Activity (Enterococcus faecalis) | Activity (Mycobacterium avium) | Activity (Escherichia coli) | Activity (Staphylococcus aureus) | Activity (Mycobacterium kansasii [8]) | MIC90 (Mycobacterium marinum [9]) [µg/mL]
1 | CN[C@@H]1[C@H](O[C@H]2[C@H](O[C@H]3[C@H](O)[C@@H](O)[C@H](N=C(N)N)[C@@H](O)[C@@H]3N=C(N)N)O[C@@H](C)[C@]2(O)C=O)O[C@@H](CO)[C@H](O)[C@H]1O [STREPTOMYCIN] | 1.07 (≈ 1.84 µM) | >833 | > 100 | 0.12 (≈ 0.206 µM) |  |  |  |  |  |  |  |  |  |  |  |  |  |  | 
2 | O=c1cc(-c2ccccc2)c2ccc(Cl)cc2o1 | 21.9 (≈ 85.3 µM) | 1.27 | 30.4 (≈ 118 µM) | 23.9 (≈ 93.1 µM) | inactive | inactive | inactive | 49.3 (≈ 192 µM) | inactive | inactive | inactive | inactive | inactive | inactive | inactive | inactive | inactive |  | 
3 | O=c1cc(-c2ccccc2)c2cc(Cl)ccc2o1 |  |  | > 100 | > 100 | inactive | inactive | inactive |  | inactive | inactive | inactive | inactive | inactive | inactive | inactive | inactive | inactive | inactive | 
4 | CO[C@H]1/C=C/O[C@@]2(C)Oc3c(C)c(O)c4c(O)c(c(/C=N/N5CCN(C)CC5)c(O)c4c3C2=O)NC(=O)/C(C)=C\C=C\[C@H](C)[C@H](O)[C@@H](C)[C@@H](O)[C@@H](C)[C@H](OC(C)=O)[C@@H]1C [RIFAMPIN] | < 0.05 |  | > 100 | 0.08 (≈ 0.0972 µM) |  |  |  |  |  |  |  |  |  |  |  |  |  |  | 
5 | O=[N+]([O-])c1cn2c(n1)OC[C@@H](OCc1ccc(OC(F)(F)F)cc1)C2 [PRETOMANID] | 0.25 (≈ 0.696 µM) | >5000 | > 100 | 0.02 (≈ 0.0557 µM) |  |  |  |  |  |  |  |  |  |  |  |  |  |  | 
6 | CCOC(=O)c1c(-c2ccccc2)c2cc(Cl)ccc2oc1=O | 37.1 (≈ 113 µM) | 0.82 |  | 44.7 (≈ 136 µM) | inactive | inactive | inactive |  | inactive |  | inactive | inactive | inactive | inactive | inactive | inactive | inactive | inactive | 97.1 (≈ 295 µM)
7 | CCOC(=O)c1c(-c2ccccc2)c2ccc(Cl)cc2oc1=O | 23.2 (≈ 70.6 µM) | 1.1 | 39.4 (≈ 120 µM) | 35.9 (≈ 109 µM) | inactive | inactive | inactive |  | inactive | inactive | inactive | inactive | inactive | inactive | inactive | inactive | inactive | inactive | 
8 | NNC(=O)c1ccncc1 [ISONIAZID] |  |  | > 100 | 0.03 (≈ 0.219 µM) |  |  |  |  |  |  |  |  |  |  |  |  |  |  | 
9 | N[C@@H]1CONC1=O [CYCLOSERINE] |  | >17 | > 100 | 6.02 (≈ 59 µM) |  |  |  |  |  |  |  |  |  |  |  |  |  |  | 
10 | NC[C@H]1O[C@H](O[C@H]2[C@H](O)[C@@H](O[C@H]3O[C@H](CO)[C@@H](O)[C@H](N)[C@H]3O)[C@H](N)C[C@@H]2N)[C@H](O)[C@@H](O)[C@@H]1O [KANAMYCIN] |  | >154 | > 100 | 0.65 (≈ 1.34 µM) |  |  |  |  |  |  |  |  |  |  |  |  |  |  | 
